Activity calls are given as the source filed them. The rule behind the calls is not given here.
Assays:
[1] = Antiproliferative activity against HREC assessed as reduction in cell number incubated for 44 hrs by alamar blue based fluorescence assay; format: functional; settings: Homo sapiens
[2] = Antiproliferative activity against HUVEC assessed as reduction in cell number incubated for 44 hrs by alamar blue based fluorescence assay; settings: human, HUVEC cells
Summary of the method: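 Primary endothelial cells (HRECs, HUVECs; passage 5–8) in EGM-2; 2,500 cells seeded, 24 h at 37°C, 5% CO2, then compounds 0.5 nM–500 μM for 44 h. alamarBlue added 4 h, fluorescence ex 560/em 590 nm.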

[3] = Cytotoxicity against human 92-1 cells assessed as reduction in cell number incubated for 44 hrs by alamar blue based fluorescence assay
[4] = Cytotoxicity against human Y79 cells assessed as reduction in cell number incubated for 44 hrs by alamar blue based fluorescence assay
[5] = Antiproliferative activity against human ARPE19 assessed as reduction in cell number incubated for 44 hrs by alamar blue based fluorescence assay; settings: ARPE-19 cells
Homo sapiens [6] = organism: Homo sapiens; experiment: Antiangiogenic activity against HREC assessed as reduction in tube formation incubated for 8 hrs by matrigel based tube formation assay; format: functional
Summary of the method: (§1)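 HRECs (passage 5–8), 15,000 cells in EGM-2 medium, plated on Matrigel basement membrane coat with DMSO vehicle or graded compound concentrations; SH-11037 as positive control. Images taken after 8 h; tubule length quantified by Angiogenesis Analyzer macros and expressed relative to DMSO control. Mean ± SEM, n=3–6 wells, duplicate experiments; one-way ANOVA with Dunnett's test.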

Homo sapiens [7] = organism: Homo sapiens; experiment: Antiangiogenic activity against HREC assessed as reduction in tube formation at 0.05 to 0.5 uM incubated for 8 hrs by matrigel based tube formation assay; format: functional; summary of the method: as §1
Homo sapiens [8] = organism: Homo sapiens; experiment: Antiangiogenic activity against HREC assessed as reduction in tube formation at 0.01 to 0.1 nM incubated for 8 hrs by matrigel based tube formation assay; format: functional; summary of the method: as §1
Homo sapiens [9] = organism: Homo sapiens; experiment: Antiangiogenic activity against HREC assessed as reduction in tube formation at 0.01 to 0.1 uM incubated for 8 hrs by matrigel based tube formation assay; format: functional; summary of the method: as §1

Row | SMILES | GI50 [1] | GI50 at 44 h [2] | GI50 at 44 h [3] | GI50 at 44 h [4] | GI50 at 44 h [5] | inhibition (Homo sapiens [6]) | inhibition (Homo sapiens [7]) | inhibition (Homo sapiens [8]) | inhibition (Homo sapiens [9])
1 | COc1c(O)cc(O)c2c1OC/C(=C\c1ccc(O)cc1)C2=O | 40 µM | > 100 µM | > 100 µM | > 100 µM |  |  |  |  | 
2 | COc1ccc(CC2(O)COc3cc(O)cc(O)c3C2=O)cc1 (configuration not stated) | > 100 µM | > 100 µM | > 100 µM | > 100 µM |  |  |  |  | 
3 | COc1c(O)cc(O)c2c1OC[C@@H](Cc1ccc(O)cc1)C2=O | 64 to 100 µM | > 100 µM | > 100 µM | > 100 µM | > 100 µM |  |  |  | 
4 | COc1c(O)cc2c(c1O)C(=O)[C@H](Cc1ccc(O)c(O)c1)CO2 | > 100 µM |  | > 100 µM | > 100 µM | > 100 µM |  |  |  | 
5 | O=C1c2c(O)cc(O)cc2OC[C@H]1Cc1ccc(O)c(O)c1 | > 100 µM | > 100 µM | > 100 µM | > 100 µM |  |  |  |  | 
6 | COc1cc2c(cc1O)C[C@]21COc2cc(O)cc(O)c2C1=O | > 100 µM | > 100 µM | > 100 µM | > 100 µM |  |  |  |  | 
7 | O=C1/C(=C/c2ccc(O)c(O)c2)COc2cc(O)cc(O)c21 | > 100 µM |  | > 100 µM | > 100 µM | > 100 µM |  |  |  | 
8 | COc1cc(O)cc(OC)c1C(=O)/C=C/c1ccc(O)cc1 | > 100 µM | > 100 µM |  | > 100 µM |  |  |  |  | 
9 | COc1cc2c(c(OC)c1OC)C(=O)/C(=C/c1ccc(Cl)c(O)c1)CO2 | 0.11 µM |  | 3.6 µM | 13 µM | 0.73 µM |  |  |  | 
10 | COc1ccc2c(c1OC)OC/C(=C\c1ccc(SC)cc1)C2=O | 3.6 µM |  | > 100 µM | 11 µM | > 100 µM |  |  |  | 
11 | COc1cc2c(cc1O)C[C@]21COc2cc(OC(C)=O)cc(OC(C)=O)c2C1=O | > 100 µM | > 100 µM | > 100 µM | > 100 µM |  |  |  |  | 
12 | COc1ccc(/C=C2\COc3c(OC)c(O)cc(O)c3C2=O)cc1 | > 100 µM |  | > 100 µM | > 100 µM | > 100 µM |  |  |  | 
13 | CC(=O)Oc1cc(O)cc2c1C(=O)/C(=C/c1ccc(O)c(O)c1)CO2 | 1.4 µM | 5 µM | > 100 µM | 2.5 µM |  | Dose-dependent effect |  |  | 
14 | COc1cc(O)cc2c1C(=O)[C@H](Cc1ccc(O)cc1)CO2 | > 100 µM | > 100 µM | > 100 µM | > 100 µM |  |  |  |  | 
15 | O=C1/C(=C/c2ccc(O)cc2)COc2cc(O)cc(O)c21 | 60 µM |  | > 100 µM | > 100 µM | > 100 µM |  |  |  | 
16 | O=C1CCOc2cc(O)cc(O)c21 | > 100 µM | > 100 µM | > 100 µM | > 100 µM |  |  |  |  | 
17 | COc1ccc(/C=C2\COc3cc(OC)c(OC)c(O)c3C2=O)cc1O | 0.26 µM |  | > 100 µM | 2.4 µM | 4.8 µM |  | Active |  | 
18 | COc1ccc(/C=C2\COc3cc(OC(C)=O)cc(O)c3C2=O)cc1O | 18 µM | 26 µM | 67 µM | 58 µM |  | Dose-dependent effect |  |  | 
19 | O=Cc1ccc(O)cc1 [4-HYDROXYBENZALDEHYDE] | > 100 µM | > 100 µM | > 100 µM | > 100 µM |  |  |  |  | 
20 | COc1cc(O)cc2c1C(=O)/C(=C/c1ccc(O)c(O)c1)CO2 | > 100 µM | > 100 µM | > 100 µM | > 100 µM |  |  |  |  | 
21 | COc1cc(O)cc2c1C(=O)[C@H](Cc1ccc(O)c(O)c1)CO2 | > 100 µM | 14 µM | > 100 µM | 25 µM |  |  |  |  | 
22 | COc1cc2c(cc1O)C[C@]21COc2cc(OC(C)=O)cc(O)c2C1=O | > 100 µM | > 100 µM | > 100 µM | > 100 µM |  |  |  |  | 
23 | COc1ccc(CC2COc3cc(OC)c(OC)c(OC)c3C2=O)cc1O (racemic) | 0.21 µM |  | > 100 µM | > 100 µM | > 100 µM |  |  |  | 

Row | SMILES | GI50 [1] | GI50 at 44 h [2] | GI50 at 44 h [3] | GI50 at 44 h [4] | GI50 at 44 h [5] | inhibition (Homo sapiens [6]) | inhibition (Homo sapiens [7]) | inhibition (Homo sapiens [8]) | inhibition (Homo sapiens [9])
24 | O=C1c2c(O)cc(O)cc2OC[C@H]1Cc1ccc(O)cc1 | > 100 µM | > 100 µM | > 100 µM | > 100 µM |  |  |  |  | 
25 | COc1cc(O)c2c(c1)OC[C@]1(Cc3c1cc(OC)c(OC)c3OC)C2=O | > 100 µM | > 100 µM | > 100 µM | > 100 µM |  |  |  |  | 
26 | COc1c(O)c(OC)c2c(c1O)OC[C@@H](Cc1ccc(O)cc1)C2=O | > 100 µM |  | > 100 µM | > 100 µM | > 100 µM |  |  |  | 
27 | COc1cc2c(cc1O)[C@@]1(COc3cc(O)cc(O)c3C1=O)C2 | > 100 µM | > 100 µM | > 100 µM | > 100 µM |  |  |  |  | 
28 | COc1ccc(/C=C2\COc3cc(OC(C)=O)c(O)c(O)c3C2=O)cc1OC(C)=O | 16 µM | 11 µM | 69 µM | 29 µM |  | Dose-dependent effect |  |  | 
29 | COc1ccc(C[C@]2(O)COc3cc(OC)cc(O)c3C2=O)cc1 | 64 µM |  | > 100 µM | > 100 µM | > 100 µM |  |  |  | 
30 | COc1cc(O)c2c(c1)OC[C@]1(Cc3c1cc(OC)c(OC)c3O)C2=O | > 100 µM | > 100 µM | > 100 µM | > 100 µM |  |  |  |  | 
31 | COc1cc(OC)c2c(c1)OC/C(=C\c1ccc(SC)cc1)C2=O | 2.5 µM |  | > 100 µM | 2 µM | 48 µM |  |  |  | 
32 | CC(=O)Oc1cc(C[C@H]2COc3cc(O)cc(O)c3C2=O)ccc1O | > 100 µM | > 100 µM | > 100 µM | > 100 µM |  |  |  |  | 
33 | COc1ccc(CC2COc3cc(OC)c(OC)c(OC)c3C2)cc1O (racemic) | 0.00023 µM |  | 52 µM | 18 µM | 0.00034 µM |  |  | Active | 
34 | COc1ccc(/C=C2\COc3cc(O)c(O)c(O)c3C2=O)cc1O | 17 µM | 41 µM | > 100 µM | 23 µM |  |  |  |  | 
35 | COc1ccc(C[C@H]2COc3cc(OC(C)=O)cc(OC(C)=O)c3C2=O)cc1O | > 100 µM | 92 µM | > 100 µM | > 100 µM |  |  |  |  | 
36 | COc1ccc(C[C@]2(O)COc3cc(O)cc(O)c3C2=O)cc1 | 74 µM |  | > 100 µM | > 100 µM | > 100 µM |  |  |  | 
37 | COc1c(O)cc2c(c1O)C(=O)[C@H](Cc1ccc(O)cc1)CO2 | > 100 µM | > 100 µM | > 100 µM | > 100 µM |  |  |  |  | 
38 | COc1cc(OC(C)=O)cc2c1C(=O)/C(=C/c1ccc(OC(C)=O)cc1)CO2 | 96 µM | 43 µM | > 100 µM | > 100 µM |  |  |  |  | 
39 | COc1ccc(C[C@@H]2COc3cc(OC)c(OC)c(OC)c3C2=O)cc1O | 0.035 µM |  | > 100 µM | 85 µM | > 100 µM |  |  |  | Active
40 | COc1ccc(C[C@@H]2COc3cc(O)cc(O)c3C2=O)cc1 | > 100 µM | > 100 µM | > 100 µM | > 100 µM |  |  |  |  | 
41 | COc1ccc(C[C@@H]2COc3c(OC)c(O)cc(O)c3C2=O)cc1 | > 100 µM |  | > 100 µM | > 100 µM | > 100 µM |  |  |  | 
42 | COc1c(O)cc2c(c1O)C(=O)/C(=C/c1ccc(O)c(O)c1)CO2 | > 100 µM |  | > 100 µM | > 100 µM | > 100 µM |  |  |  | 
43 | O=C1c2c(O)cc(O)cc2OC[C@]12Cc1cc3c(cc12)OCO3 | > 100 µM | > 100 µM | > 100 µM | > 100 µM |  |  |  |  | 
44 | CCOc1ccc(C(=O)/C=C/c2ccc(OC)c(OC)c2)c(O)c1C | 3.9 µM |  | > 100 µM | > 100 µM | > 100 µM |  | Active |  | 
45 | COc1ccc(/C=C2\COc3cc(OC)c(OC)c(OC)c3C2=O)cc1O | 2.2 µM |  | 8.2 µM | 23 µM | 1.3 µM |  |  |  | 

Source: ChEMBL document CHEMBL4316633, “The Antiangiogenic Activity of Naturally Occurring and Synthetic Homoisoflavonoids from the Hyacinthaceae ( sensu APGII)” (J Nat Prod, 2019)
